How the values were obtained:
Lung [1] = experiment: Biodistribution in ICR mouse lung at 370 kBq, iv after 60 mins by gamma-counting analysis; format: ADME, organism-based; conditions: in vivo, 1 h
Outline: (§1)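 Male ICR mice, n = 5 per time point, given the radiotracer in saline (370 kBq, 0.1 mL) by intravenous injection. Killed by decapitation at 2, 30, 60 or 120 min. Organs were excised, weighed and gamma-counted with decay correction. Uptake is expressed as % injected dose per gram of wet tissue against diluted standards of the injected material; stomach and intestine are expressed as % injected dose per organ. Mean ± SD.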

Rattus norvegicus = experiment: Biodistribution in Sprague-Dawley rat olfactory bulb at 23 MBq, iv after 60 mins by microPET imaging/CT study in presence of haloperidol; format: ADME, organism-based; conditions: in vivo, 1 h
Outline: (§2)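 Sprague-Dawley rats under isoflurane (1.5–2.5%) in oxygen received 23 MBq radiotracer (0.2 mL saline) via tail vein. Blocking animals were pre-injected with haloperidol (0.2 mL, 1 mg/kg) 5 min before the tracer. MicroPET emission was acquired for 30 min starting 60 min post-injection, followed by a 5 min CT scan; images were summed over 60–90 min.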

Spleen [2] = experiment: Biodistribution in ICR mouse spleen at 370 kBq, iv after 60 mins by gamma-counting analysis; format: ADME, organism-based; conditions: in vivo, 1 h; outline: as §1
Spleen [3] = experiment: Biodistribution in ICR mouse spleen at 370 kBq, iv after 120 mins by gamma-counting analysis; format: ADME, organism-based; conditions: in vivo, 2 h; outline: as §1
Hypothalamus [4] = experiment: Biodistribution in Sprague-Dawley rat hypothalamus at 23 MBq, iv after 60 mins by microPET imaging/CT study; format: ADME, organism-based; conditions: in vivo, 1 h; outline: as §2
Liver [5] = experiment: Biodistribution in ICR mouse liver at 370 kBq, iv after 120 mins by gamma-counting analysis; format: ADME, organism-based; conditions: in vivo, 2 h
Outline: (§3)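 Male ICR mice (n = 5 per group) got 370 kBq tracer in 0.1 mL saline by iv injection. They were decapitated at 2, 30, 60 or 120 min, and organs were weighed and γ-counted. %ID/g was found against diluted aliquots of the injected dose, decay-corrected, and given as mean ± SD.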

Bone [6] = experiment: Biodistribution in ICR mouse bone at 370 kBq, iv after 120 mins by gamma-counting analysis; format: ADME, organism-based, Bone element; conditions: in vivo, 2 h; outline: as §3
Intestine [7] = experiment: Biodistribution in ICR mouse intestine assessed per organ at 370 kBq, iv after 60 mins by gamma-counting analysis in presence of haloperidol relative to control; format: ADME, organism-based; conditions: in vivo, 1 h
Outline: (§4)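 Male ICR mice (n = 5) got saline or haloperidol (0.1 mL, 1.0 mg/kg) via tail vein 5 min before 370 kBq tracer iv. Tissues were taken 60 min later and γ-counted as %ID/g (intestine as %ID/organ). Control and blocked groups were compared by two-tailed independent Student's t test, p ≤ 0.05.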

Brain [8] = experiment: Biodistribution in ICR mouse brain at 370 kBq, iv after 120 mins by gamma-counting analysis; format: ADME, organism-based; conditions: in vivo, 2 h; outline: as §3
Thalamus = experiment: Biodistribution in Sprague-Dawley rat thalamus at 23 MBq, iv after 60 mins by microPET imaging/CT study in presence of haloperidol; format: ADME, organism-based; conditions: in vivo, 1 h; outline: as §2
Spleen [9] = experiment: Biodistribution in ICR mouse spleen at 370 kBq, iv after 2 mins by gamma-counting analysis; format: ADME, organism-based; conditions: in vivo; outline: as §1
Heart [10] = experiment: Biodistribution in ICR mouse heart at 370 kBq, iv after 30 mins by gamma-counting analysis; format: ADME, organism-based; conditions: in vivo, 0.5 h; outline: as §3
Lung [11] = experiment: Biodistribution in ICR mouse lung at 370 kBq, iv after 120 mins by gamma-counting analysis; format: ADME, organism-based; conditions: in vivo, 2 h; outline: as §3
[12] = Ratio of drug uptake from ICR mouse brain to blood after 30 mins; format: ADME, tissue-based; conditions: brain and blood
Muscle tissue [13] = experiment: Biodistribution in ICR mouse muscle at 370 kBq, iv after 2 mins by gamma-counting analysis; format: ADME, organism-based; conditions: in vivo; outline: as §1
Blood [14] = experiment: Biodistribution in ICR mouse blood assessed as radiotracer accumulation at 370 kBq, iv after 60 minutes by gamma-counting analysis in presence of SA4503; format: ADME, organism-based; conditions: in vivo, 1 h
Outline: (§5)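 Male ICR mice got saline or SA4503 (0.1 mL; 2, 5, 10 or 2.2 μmol/kg) via tail vein 5 min before 370 kBq tracer (0.1 mL) iv. They were decapitated at 60 min and tissues γ-counted. Percent change was taken against saline controls, with two-tailed Student's t test, p ≤ 0.05.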

Liver [15] = experiment: Biodistribution in ICR mouse liver at 370 kBq, iv after 60 mins by gamma-counting analysis; format: ADME, organism-based; conditions: in vivo, 1 h; outline: as §3
Muscle tissue [16] = experiment: Biodistribution in ICR mouse muscle at 370 kBq, iv after 120 mins by gamma-counting analysis; format: ADME, organism-based; conditions: in vivo, 2 h; outline: as §1
Heart [17] = experiment: Biodistribution in ICR mouse heart assessed as reduction in radiotracer uptake at 370 kBq, iv after 60 minutes by gamma-counting analysis in presence of SA4503 relative to control; format: ADME, organism-based; set-up: scale not given: the % may be the effect or the level left; conditions: in vivo, 1 h; outline: as §5
Blood [18] = experiment: Biodistribution in ICR mouse blood at 370 kBq, iv after 60 mins by gamma-counting analysis in presence of haloperidol relative to control; format: ADME, organism-based; conditions: in vivo, 1 h; outline: as §4
Bone [19] = experiment: Biodistribution in ICR mouse bone at 370 kBq, iv after 2 mins by gamma-counting analysis; format: ADME, organism-based, Bone element; conditions: in vivo; outline: as §3
Kidney [20] = experiment: Biodistribution in ICR mouse kidney at 370 kBq, iv after 2 mins by gamma-counting analysis; format: ADME, organism-based; conditions: in vivo; outline: as §3
Kidney [21] = experiment: Biodistribution in ICR mouse kidney at 370 kBq, iv after 30 mins by gamma-counting analysis; format: ADME, organism-based; conditions: in vivo, 0.5 h; outline: as §3
Brain [22] = experiment: Biodistribution in ICR mouse brain assessed as reduction in radiotracer uptake at 370 kBq, iv after 60 minutes by gamma-counting analysis in presence of haloperidol; format: ADME, organism-based; conditions: in vivo, 1 h
Outline: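 Male ICR mice got saline or a blocker (haloperidol, (S)-(−)-raclopride, fluvoxamine or tamoxifen; 0.1 mL, 2.2 μmol/kg) via tail vein 5 min before 370 kBq tracer iv. Brain was γ-counted at 60 min and compared with saline controls by two-tailed Student's t test, p ≤ 0.05.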

Spleen [23] = experiment: Biodistribution in ICR mouse spleen at 370 kBq, iv after 30 mins by gamma-counting analysis; format: ADME, organism-based; conditions: in vivo, 0.5 h; outline: as §1
[24] = Ratio of drug uptake from ICR mouse brain to blood after 2 mins; format: ADME, tissue-based; conditions: brain and blood
Nucleic Acid = experiment: Ratio of drug uptake in Sprague-Dawley rat temporal cortex auditory area to cerebellum at 12.2 MBq, iv after 60 mins by autoradiography; format: ADME, organism-based; conditions: in vivo, 1 h
Intestine [25] = experiment: Biodistribution in ICR mouse intestine assessed per organ at 370 kBq, iv after 120 mins by gamma-counting analysis; format: ADME, organism-based; conditions: in vivo, 2 h
Outline: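 Male ICR mice (n = 5) got 370 kBq iv in 0.1 mL saline and were decapitated at 2, 30, 60 or 120 min. Whole intestine was γ-counted and expressed as percent injected dose per organ, decay-corrected, mean ± SD.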

Stomach = experiment: Biodistribution in ICR mouse stomach assessed per organ at 370 kBq, iv after 60 mins by gamma-counting analysis; format: ADME, organism-based; conditions: in vivo, 1 h; outline: as §1
Liver [26] = experiment: Biodistribution in ICR mouse liver at 370 kBq, iv after 60 mins by gamma-counting analysis in presence of haloperidol relative to control; format: ADME, organism-based; conditions: in vivo, 1 h; outline: as §4
Hypothalamus [27] = experiment: Biodistribution in Sprague-Dawley rat hypothalamus at 23 MBq, iv after 60 mins by microPET imaging/CT study in presence of haloperidol; format: ADME, organism-based; conditions: in vivo, 1 h; outline: as §2

| SMILES | Drug uptake (Lung [1]) [% ID/g] | Drug uptake (Spleen [2]) [% ID/g] | Drug uptake (Spleen [3]) [% ID/g] | Drug uptake (Liver [5]) [% ID/g] | Drug uptake (Bone [6]) [% ID/g] | Drug uptake (Intestine [7]) [%] | Drug uptake (Brain [8]) [% ID/g] | Drug uptake (Spleen [9]) [% ID/g] | Drug uptake (Heart [10]) [% ID/g] | Drug uptake (Lung [11]) [% ID/g] | Kp at 0.5 h [12] | Drug uptake (Muscle tissue [13]) [% ID/g] | Drug uptake (Liver [15]) [% ID/g] | Drug uptake (Muscle tissue [16]) [% ID/g] | Drug uptake (Blood [18]) [%] | Drug uptake (Bone [19]) [% ID/g] | Drug uptake (Kidney [20]) [% ID/g] | Drug uptake (Kidney [21]) [% ID/g] | Drug uptake (Spleen [23]) [% ID/g] | Kp at 2 min [24] | further results |
| --- | --- | --- | --- | --- | --- | --- | --- | --- | --- | --- | --- | --- | --- | --- | --- | --- | --- | --- | --- | --- | --- |
| [18F]CCOc1ccc(CN2CCC3(CC2)OCc2ccccc23)cc1 | 25.21 | 8.52 | 9.09 | 13.6 | 6.13 | -7 | 8.99 | 4.84 | 14.39 | 16.2 | 12.9 | 5.45 | 13.87 | 4.01 | 352 | 2.74 | 18.76 | 13.16 | 8.2 | 4.7 | Drug uptake (Rattus norvegicus): Active; Drug uptake (Hypothalamus [4]): Active; Drug uptake (Thalamus): Active; Drug uptake (Blood [14]): Active; Activity (Heart [17]): 60%; Drug uptake (Brain [22]): Active; Ratio (Nucleic Acid): 1.9; Drug uptake (Intestine [25]): 7.17 %ID; Drug uptake (Stomach): 0.9 %ID; Drug uptake (Liver [26]): -64%; Drug uptake (Hypothalamus [27]): Active |
| [18F]CCOCCOCCOc1ccc(CN2CCC3(CC2)OCc2ccccc23)cc1 | 3.73 | 5.43 | 3.91 | 4.14 | 5.28 | 30 | 3.91 | 5.35 | 2.95 | 3.16 | 1.8 | 3.22 | 6.32 | 2.62 | 17 | 3.38 | 16.45 | 5.09 | 7.64 | 2.9 | Drug uptake (Intestine [25]): 4.04 %ID; Drug uptake (Stomach): 1.45 %ID; Drug uptake (Liver [26]): -36% |
